# Measurements gathered from unrelated publications.
# Compare with care: the assays were run in different laboratories.
# Observed: metabolic stability
# Host: mouse
Compound,matrix,tested at,pH,half-life [min]
CC(C)C(=O)OCc1cc2[nH]c(=S)n(Cc3cccnc3)c(=O)c2cc1Cl,liver microsomes,1 µM,pH 7.4,< 5
Nc1nnc(-c2ccccc2O)cc1N1CCN(Cc2ccc(N3CCC(CN4CCN(c5ccc6c(c5)C(=O)N(C5CCC(=O)NC5=O)C6=O)CC4)CC3)c(F)c2)CC1 (stereo not shown),liver microsomes,1 mM,,59
Cc1cc(-c2ccnc3[nH]cc(F)c23)cc(F)c1[C@@]1(O)[C@H](C)CN(C)C[C@@H]1C,liver microsomes,,,1.7
C=CCn1c(=O)c2cnc(Nc3ccc(N4CCN(C)CC4)cc3)nc2n1-c1ccc2c(n1)[C@@](O)(CC)CC2,liver microsomes,,,77
O=c1c2cc(Cl)ncc2[nH]c(=S)n1Cc1cccnc1,liver microsomes,1 µM,pH 7.4,89.7
COc1ccc(Cn2cc(CO[C@@H]3O[C@H]4[C@H](OC[C@H]4O)[C@H]3O)nn2)cc1,liver microsomes,,,120
C[C@@H]1CNC[C@H](C)[C@@]1(O)c1ccc(-c2ccnc3[nH]cc(F)c23)cc1F,liver microsomes,,,30.1
CCCCCCOc1ccc2c(=O)c3c([nH]c2c1)CCCC3,liver microsomes,1 µM,pH 7.4,11.8
Cc1ccc(CCC(=O)Nc2nnc(S(N)(=O)=O)s2)cc1,liver microsomes,,,> 120
OCc1ccc(-c2nn(Cc3ccccc3)c3ccccc23)o1,hepatocytes,,,1.89
NS(=O)(=O)c1nnc(NC(=O)CCC2CC3CCC2C3)s1 (stereo not shown),liver microsomes,,,46
O=c1c2cc(Cl)c(CO)cc2[nH]c(=S)n1Cc1cccnc1,liver microsomes,1 µM,pH 7.4,29.5
Cc1cc(-c2ccnc3[nH]cc(F)c23)ccc1[C@@]1(O)[C@H](C)CNC[C@@H]1C,liver microsomes,,,8
NC1=NN(c2ccc(Oc3ccccc3)c(S(=O)(=O)O)c2)C(=O)C1,liver microsomes,1 µM,,51.2
O=c1c2ccc(Oc3cccc(OC(F)(F)F)c3)cc2[nH]c2cc(Cl)cc(F)c12,liver microsomes,1 µM,pH 7.4,57
CC(C)c1cc(C(=O)NCCN)c2cnn(C(C)C)c2n1,liver microsomes,,,> 145
C[C@@H]1CNC[C@H](C)[C@@]1(O)c1ccc(-c2ccnc3[nH]cc(F)c23)cc1Cl,liver microsomes,,,9.1
CC(C)n1ncc2c(C(=O)NCC3(C)CNC3)cc(C3CC3)nc21,liver microsomes,,,> 145
O=C(Oc1coc(CSc2ncccn2)cc1=O)c1ccc([N+](=O)[O-])cc1,liver microsomes,,,< 1
O=c1c2c([nH]c3cc(Oc4ccc(OC(F)(F)F)cc4)c(F)cc13)CCCC2,liver microsomes,1 µM,pH 7.4,13.2
C[C@@H]1CNC[C@H](C)[C@@]1(O)c1ccc(-c2ccnc3[nH]cc(F)c23)cc1,liver microsomes,,,49
CCN(CC)CCOc1ccc2c(=O)c3c([nH]c2c1)CCCC3,liver microsomes,1 µM,pH 7.4,> 60
NC(=NCCC[C@@H](C(=O)NCc1ccccc1)n1cc(-c2ccc(-c3ccccc3)cc2)nn1)c1ccc([N+](=O)[O-])o1,liver microsomes,,,120
O=c1c2c([nH]c3cc(OCc4ccc(OC(F)(F)F)cc4)ccc13)CCCC2,liver microsomes,1 µM,pH 7.4,> 60
COCC(=O)OCc1cc2[nH]c(=S)n(Cc3cccnc3)c(=O)c2cc1Cl,liver microsomes,1 µM,pH 7.4,< 5
CN1CCC(Oc2ccc3c(=O)c4c(F)cc(Cl)cc4[nH]c3c2)CC1,liver microsomes,1 µM,pH 7.4,> 60
Cc1cc(-c2ccnc3[nH]cc(F)c23)cc(F)c1[C@@]1(O)[C@H](C)CN(C(C)C)C[C@@H]1C,liver microsomes,,,1.5
O=c1c2ccc(OCc3ccc(OC(F)(F)F)cc3)cc2[nH]c2cc(Cl)cc(F)c12,liver microsomes,1 µM,pH 7.4,> 60
CCN(CC)CCNC(=O)c1c(C)[nH]c(/C=C2\C(=O)Nc3ccc(F)cc32)c1C,liver microsomes,1 µM,pH 7.4,14
Cc1[nH]c(C)c(S(=O)(=O)Nc2ccc(C(F)(F)F)c(Cl)c2)c1C(=O)N(C)C,liver microsomes,,,3.9
CCN(CC)CCCOc1ccc2c(=O)c3c([nH]c2c1)CCCC3,liver microsomes,1 µM,pH 7.4,> 60
